Results on 48 sequences are retold here after the EternaBench riboswitch data.

In this data set the test system is MS2 coat protein. The data set is described as follows: apparent Kd, MS2 coat protein; higher = weaker binding; RNA-MaP array; FMN 200 µM where present. The method, boiled down: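 Stalled E. coli RNA polymerase transcribed the designs on Illumina sequencing-chip clusters. SNAP-549-labelled MS2 coat protein was titrated from 0.7 or 1.5 nM, doubling to 3 µM, without and then with constant ligand, in 100 mM Tris-HCl pH 7.5, 80 mM KCl, 4 mM MgCl2, BSA, DTT, yeast tRNA and Tween-20. Per-cluster binding curves were fitted to green signal normalised to red-channel RNA signal and control-cluster median Fmax. The apparent Kd is the median of the filtered fits.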

[1] abbreviates: designed as: OFF switch for flavin mononucleotide, no ligand.
The mark [2] stands for this setting: ligand present: flavin mononucleotide, designed as: OFF switch for flavin mononucleotide.
Where [3] appears, read: designed as: ON switch for flavin mononucleotide, no ligand.
The mark [4] stands for this setting: ligand present: flavin mononucleotide, designed as: ON switch for flavin mononucleotide.

Turning to “UCCUCACAUGAGGAUCACCCAUGUUAGGAUAUCUCGGUGCCCUGCAGGCAGUGGCACCAGAGAAGGAACGUGCA”, the “apparent Kd” value reads like this: under setting [1], 21.2 nM; under setting [2], 22.1 nM.

As to “UUAUACGUUGAGGAUAUGCGAAUAAGUAUAGUUGCAGAAGGCGAUACAUGAGGAUCACCCAUGUUCAUGGACAU”, the “apparent Kd” value under setting [1] was found to be 126 nM and the “apparent Kd” value under setting [2] stood at 180 nM.

For the sequence “AAACCACAUGAGGAUCACCCAUGUGAUAAAAGCAUAGGAUAUCUGGAUGUGAGAGGCGGCAGAGAAGGAUGCACGC”, the “apparent Kd” value came to 61.5 nM under setting [3] and 53.9 nM under setting [4].

For “GAUUAACAUGAGGAUCACCCAUGUCGUUAAAUGGGAGGAUAUACGUGGACCGUAGUCCGCGUAGAAGGCCUAAUUG”, the “apparent Kd” value under setting [3] was found to be 144 nM and the “apparent Kd” value under setting [4] turned out to be 29.2 nM.

As for “UGUGCUAUGUAGAAGGCAGAUCUGAUUCAGAUCUGAGGAUAUACAUGAGGAUCACCCAUGUUAUGCACCAGCACGAGAGUGCAA”, the “apparent Kd” value is, setting by setting: under setting [1], 8.13 nM; under setting [2], 16 nM.

In the case of “ACAUACUUUCGAGGAUAUCGGUGAUAUAUUUAACGAGAAGGCGAUAAAAGAUAUAAACUUAUAGACAUGAGGAUCACCCAUGUA”, the “apparent Kd” value stood at 27.4 nM under setting [3] and 27.1 nM under setting [4].

As to “GGUGUCAUCGAGAAGGCCUCAACAUGAGGAUCACCCAUGUUGUAAUAUGGGAGGAUAUCGAUGAUACAGCUACGUUUCGUAGCU”, the “apparent Kd” value runs as follows: under setting [3], 20.2 nM; under setting [4], 5.86 nM.

Turning to “GUAGCAUUAUAAGGAUAUUCAUACCGGAAACGGACAUGAGGAUCACCCAUGUGGCGAAAGCCUUGGGAGAAGGUAUUGUGCUAC”, the “apparent Kd” value runs as follows: under setting [3], 402 nM; under setting [4], 24.6 nM.

As to “GGUUCGGGAGGAUAUGUGUUUUUGGACAUGAGGAUCACCCAUGUUUUCAUGUUUUUUCCCACAGAAGGUUUGGGCC”, the “apparent Kd” value was 18.6 nM under setting [1] and 22.9 nM under setting [2].

For “AAAGACAUGAGGAUCACCCAUGUCGGUAUAACUUAAGCGUCACAGGAUAUGUUACGAAAUUAUGGACAGAAGGGUGAGCUGUGG”, the “apparent Kd” value under setting [3] is 23.8 nM and the “apparent Kd” value under setting [4] is 9.02 nM.

Turning to “AGCGGAUUGUAGAAGGGUGACAUGAGGAUCACCCAUGUUCAAAUGCGAUUUACGGUAAUUGAUCCACAGGAUAUACUGUCCGAG”, the “apparent Kd” value runs as follows: under setting [3], 942 nM; under setting [4], 266 nM.

For the sequence “UCAUAUUUACAAGGAUAUCAAUUGAAUAAACAUCGGACAUGAGGAUCACCCAUGUGAAAGUAUGGUGAGAAGGUGUAUUGUCGG”, the “apparent Kd” value runs as follows: under setting [3], 217 nM; under setting [4], 154 nM.

Take “AAUCGCAGUGCAGGAUAUCCAAGGUUUGGCGAAGGAGAAGGGCAUGCGACAUGAGGAUCACCCAUGUAAAGUAUGGCGUCCUCU”: the “apparent Kd” value by setting is: under setting [1], 231 nM; under setting [2], 117 nM.

Regarding “AAACAGGGAGGAUAUACAUGAGGAUCACCCAUGUUCGAGCGUCCUUGAACUACCUCAGGUAGAAGGCCCUAAUU”, the “apparent Kd” value reads like this: under setting [1], 372 nM; under setting [2], 112 nM.

Turning to “AAUUGACACGUAGGAUAUCGCUCUAAUUUAACACGAGAAGGACGUACAUGAGGAUCACCCAUGUUAAAUGGUGUAGAUUAGUUG”, the “apparent Kd” value under setting [1] worked out at 30.9 nM and the “apparent Kd” value under setting [2] was 88 nM.

Consider “UUGUUGUAUGUAGGAUAUGCAUAUUAUUAUUAUGCAGAAGGACAUGAGGAUCACCCAUGUAUAUUAUUAUUAUAUAUUAUAUAU”, for which the “apparent Kd” value runs as follows: under setting [1], 30 nM; under setting [2], 49.3 nM.

Turning to “CAGCGAUAGCUGAACAAUCUAUCUGAGGAUAUCAUGAAUAAACAUGAGGAUCACCCAUGUAAAUAUGAGAAGGCAGAUAGAUUG”, the “apparent Kd” value runs as follows: under setting [3], 4.82 nM; under setting [4], 4.78 nM.

In the case of “UACUAAAAGGAGGAUAUCGUAUCGGAGACGAUACGAGAAGGCUUAACAUGAGGAUCACCCAUGUUCUUCAAUAU”, the “apparent Kd” value is 15.8 nM under setting [1] and 18.2 nM under setting [2].

Consider “CGGUCGAUAUCAGGAUAUCGAUUAAUUACAUGAGGAUCACCCAUGUUGACAAGGAAUAUAACAUGCGAGAAGGGAUUACGAUCG”, for which the “apparent Kd” value reads like this: under setting [3], 10.1 nM; under setting [4], 8.45 nM.

As for “GAGUAGAAGUUAGGAUAUUGGAUAGGGACGGAAUAAGAAGGAGCAAGACAUGAGGAUCACCCAUGUGUAGAAGAAGAGAUCCUC”, the “apparent Kd” value is 448 nM under setting [1] and 168 nM under setting [2].

“GUAGUUAGUAGAGGAUAUUAGUAUGUGUAAUAUUGAGAAGGUUACAUGAGGAUCACCCAUGUGAUCAAUCACUGUUAAGGUUGC”: the “apparent Kd” value runs as follows: under setting [1], 6.48 nM; under setting [2], 6.71 nM.

In the case of “ACAUGAUCAGGAUAUACAUGAGGAUCACCCAUGUUUAUCAAAAAAGGGCCUUCUACAUGUAGAAGGGAUCUUGU”, the “apparent Kd” value is, setting by setting: under setting [1], 14.8 nM; under setting [2], 15.1 nM.

On to “GCGUCAGAAUUAAUUGUGACAGACAGAAGGCAAUAGUUCAUGUCAGACAUGAGGAUCACCCAUGUUGAGGAUAUGUAUUUACUC”, for which the “apparent Kd” value worked out at 7.54 nM under setting [1] and 8.35 nM under setting [2].

Regarding “GCACGGCAUGUAGGAUAUGCAUAGCAUUGCUAUGCAGAAGGACAUGAGGAUCACCCAUGUAUGUAUUCCAUACAAUUCCCGUGC”, the “apparent Kd” value by setting is: under setting [1], 5.86 nM; under setting [2], 12 nM.

On to “GCGAUUUUGUAAGGAUAUAUACGAGUUUCAAGUGUAGAAGGUACUUACAUGAGGAUCACCCAUGUAUACAUGGAUAAUAGUCGC”, for which the “apparent Kd” value reads like this: under setting [3], 269 nM; under setting [4], 136 nM.

As to “AAAACUGGAGGAUAUACAUGAGGAUCACCCAUGUGUGGGUAUACUGUGUCGGCGUCAGGUAGAAGGCCACAAAA”, the “apparent Kd” value by setting is: under setting [1], 108 nM; under setting [2], 88.7 nM.

As for “AUCGACAACAUCAUGGUGGAUCCUGAGGAUAUGAAUAGCUACAUGAGGAUCACCCAUGUCCCGCGUCAGAAGGCAGGUUUGAUC”, the “apparent Kd” value was 400 nM under setting [3] and 41.3 nM under setting [4].

For “GGAAGACAAAGUCUUCCAAUUCGAACAUGAGGAUCACCCAUGUAGGAUAUGCUACUCAAAGAGUAGCAGAAGGACAUGUGCUUU”, the “apparent Kd” value under setting [1] was determined as 37.3 nM and the “apparent Kd” value under setting [2] is 164 nM.

“CUUUAAGUCGAGAAGGACAUGAGGAUCACCCAUGUAGGAUAUCGAUUAGCUUACAACCCGAGCCGCAUUGGUAUGACUGGUGGG”: the “apparent Kd” value is, setting by setting: under setting [3], 12.9 nM; under setting [4], 6.23 nM.

As for “GGAAGACAUGAGGAUCACCCAUGUGGGAUUAUGGGAGGAUAUACAAAGACGAGAGUCAGAGUAGAAGGCCUAGGAU”, the “apparent Kd” value under setting [3] was 84.3 nM and the “apparent Kd” value under setting [4] was 33.9 nM.

As for “GCGGGAGGAGGAUAUACAAUCGUGUGACCCGGACCCUAUGGACAUGAGGAUCACCCAUGUAGAAGGUUUCCCUU”, the “apparent Kd” value runs as follows: under setting [1], 112 nM; under setting [2], 568 nM.

For the sequence “GGCGGCGCGGGCCACCGCAGAACCAGAAGGACAUGAGGAUCACCCAUGUAACAAAACAGGGCGGUGUAGGAUAUGGCAGACCCG”, the “apparent Kd” value was 14.5 nM under setting [1] and 29.7 nM under setting [2].

Regarding “CUGUUCACCAGUGGGCGACCACAUGAGGAUCACCCAUGUAGGGAGGAUAUGCCCGCGCAGCUGUAGCAGAAGGCCCUGCAAAUC”, the “apparent Kd” value by setting is: under setting [1], 21.2 nM; under setting [2], 125 nM.

Turning to “AGCAUGCUAGGAUAUACGGGACAUUAGGGUUCGUUGUAUGGACAUGAGGAUCACCCAUGUAGAAGGAGCGUGCA”, the “apparent Kd” value is, setting by setting: under setting [1], 28 nM; under setting [2], 99.8 nM.

For the sequence “UUGCGCUGUCGAGAGGAUAUGCGGUGUUGGACAUGAGGAUCACCCAUGUUAGCGAUUGCUUUACGGUAGAAGGCUCUUCAGCUGC”, the “apparent Kd” value by setting is: under setting [3], 78.8 nM; under setting [4], 52.9 nM.

As to “CUCCCGAUCACAGGAUAUGCACAUACAAUUAAGGCAGAAGGGUGAUAGUCGGCCGGACAUGAGGAUCACCCAUGUGCAAGGAUA”, the “apparent Kd” value by setting is: under setting [3], 285 nM; under setting [4], 85.2 nM.

Turning to “GGCAUAAACGAGGAUAUCGUUACGGAAACGUAACGAGAAGGUGUAACAUGAGGAUCACCCAUGUUCCUCAAGCC”, the “apparent Kd” value came out at 30.5 nM under setting [1] and 33 nM under setting [2].

As for “ACGAGGGUUACAGGAUAUGAAGCUAAAACGGCGUUAGAAGGGUAUACAGAGUUACAUGAGGAUCACCCAUGUUGUGACUUCGAA”, the “apparent Kd” value under setting [1] was found to be 33.6 nM and the “apparent Kd” value under setting [2] was found to be 41 nM.

For “GACUUGUUAGGAUAUCUUACUUUUGCAUCAUAGUAACCAUUGGAGAAGGGACAUGAGGAUCACCCAUGUUUGGU”, the “apparent Kd” value is, setting by setting: under setting [1], 34.7 nM; under setting [2], 35 nM.

In the case of “AAAGUGUGAGGAUAUCCUGGGCUGGGCCGGGAGGUUCGGUUGGAGAAGGCACAUGAGGAUCACCCAUGUAACGG”, the “apparent Kd” value was 62.7 nM under setting [1] and 53.4 nM under setting [2].

As to “UAACAUACAAAUAUACAUGAGGAUCACCCAUGUUUGUUGGGAAGAAGGGUAACUAUAUUACAUAUACAGGAUAUUUAACAUACU”, the “apparent Kd” value runs as follows: under setting [3], 15.1 nM; under setting [4], 11.7 nM.

On to “GCUACUUAUUUUAAUUAUGAUUUACUAGAAGGUAGAUACAUGAGGAUCACCCAUGUUUAGAGUUCUAAGGAUAUAGUUUUUAGC”, for which the “apparent Kd” value runs as follows: under setting [3], 8.25 nM; under setting [4], 7.24 nM.

As to “GGACAUGUCGUUUACAUGAGGAUCACCCAUGUCGAUAGACAUGAGGAUAUCGAUACAAAUUGUAUCGAGAAGGCAUGCAUGUCC”, the “apparent Kd” value worked out at 91.2 nM under setting [3] and 23.5 nM under setting [4].

Consider “AGCGAACAUGAGGAUCACCCAUGUGAAAAACAUAGAGGAUAUGUCGCAUGCGUGUAAAAGACAGAAGGCUAUCGCG”, for which the “apparent Kd” value under setting [3] is 71.6 nM and the “apparent Kd” value under setting [4] came to 33.9 nM.

As to “UGGGCCUCGUGAGGAUAUACAUGAGGAUCACCCAUGUAAUAAAGUGAACGGAGGAAACUCCGAAUGUAGAAGGCACGAGGCUCA”, the “apparent Kd” value reads like this: under setting [1], 19.5 nM; under setting [2], 147 nM.

Regarding “GCCAGGGAUUCAGGAUAUAUUAGCCGAGGCCGCGUAGAAGGGAAAUCCUGACAUGAGGAUCACCCAUGUCGACCCGCCUUCCUC”, the “apparent Kd” value under setting [3] came to 28.5 nM and the “apparent Kd” value under setting [4] was determined as 29.2 nM.

In the case of “UCAUACUUUCGAGGAUAUCGGUUAACAUAUUAACGAGAAGGCGAUAUAUUGUUUAAUCUUAUAAACAUGAGGAUCACCCAUGUA”, the “apparent Kd” value under setting [3] amounted to 33.9 nM and the “apparent Kd” value under setting [4] amounted to 25.4 nM.

Turning to “AAACACGAUCGAGGAUAUCAUGCUUACGUCCCGGAUCCAUAAACAUGAGGAUCACCCAUGUGAUAUGAGAAGGCGAUAGUCAUA”, the “apparent Kd” value amounted to 19.5 nM under setting [1] and 26.9 nM under setting [2].

For orientation: apparent Kd means a dissociation constant that holds for the conditions of the assay.
